This note sets out measurements from ChEMBL document CHEMBL1649496, “Piperaquine pharmacodynamics and parasite viability in a murine malaria model” (Antimicrob Agents Chemother, 2009).

The structures appear in SMILES notation.

Series [1] relates to Plasmodium berghei. Nature of the series: Antiplasmodial activity against Plasmodium berghei ANKA infected in Swiss mouse assessed as median survival time at 90 mg/kg, ip administered 5 days after infection. It counts as functional. Particulars: route intraperitoneal. Put shortly: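 Naive male Swiss mice (5 weeks, n = 5 per donor) inoculated i.p. with 200 µl of a 1:5 dilution of saline-washed, buffy-coat-depleted red cells from PQP-treated infected donor mice (<105 parasites). Five days later three mice per cohort received single i.p. 90 mg/kg PQP in glycerol/phosphate buffer pH 7.1/polysorbate 80; two left untreated. Parasitemia by Giemsa thin films twice daily; median survival recorded.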

The subject of series [2] is Plasmodium berghei. Nature of the series: Antiplasmodial activity against Plasmodium berghei ANKA infected in Swiss mouse assessed as parasitemia at 90 mg/kg, ip measured on day 60 postinfection. The class given is functional. Particulars: route intraperitoneal. The procedure, abridged: (§1)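 Male Swiss mice (5–6 weeks) infected i.p. with 10^7 P. berghei ANKA-parasitized erythrocytes taken from passage BALB/c mice and diluted in citrate-phosphate-dextrose. At 64 h (3–5% parasitemia confirmed by thin film), piperaquine phosphate was given once i.p. at 90 mg/kg in 50% glycerol/30% isotonic phosphate buffer pH 7.1/20% polysorbate 80. Parasitemia was read from May-Grunwald Giemsa tail-blood smears (mean ± SD) and tracked from dosing (day 0).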

Series [3] has as its system Plasmodium berghei. Put plainly: Antiplasmodial activity against Plasmodium berghei ANKA infected in Swiss mouse assessed as parasitemia at 90 mg/kg, ip measured on day 13 postinfection. The class given is functional. Particulars: route intraperitoneal. Put shortly:
as §1

The test system of series [4] is Plasmodium berghei. Nature of the series: Antiplasmodial activity against Plasmodium berghei ANKA infected in Swiss mouse assessed as assessed as time required for parasite recrudescence at 90 mg/kg, ip. The class given is functional. The conditions noted are these: route intraperitoneal.
For series [5], the system named is Plasmodium berghei. Put plainly: Antiplasmodial activity against Plasmodium berghei ANKA infected in Swiss mouse assessed as parasitemia at 90 mg/kg, ip administered 5 days after infection measured up to 25 days. The class given is functional. Particulars: route intraperitoneal. The procedure, abridged:
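Donor blood from previously infected, treated mice was taken by cardiac puncture and the red cells washed three times in 0.9% NaCl. A 1:5 dilution (<10^5 parasites) was given i.p. to naive male mice (5 weeks; n = 5 per donor). Five days later, three mice per group received a single 90 mg/kg i.p. dose of piperaquine phosphate and two stayed untreated. Giemsa smears were read twice daily.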

Series [6] in a line: Plasma concentration in Swiss mouse infected with Plasmodium berghei ANKA at 90 mg/kg, ip after 60 days. The class given is ADME, organism-based. Further details: dose 90 mg/kg, route intraperitoneal. The procedure, abridged:
(§2)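 Infected Swiss mice (n = 4) were dosed with 90 mg/kg piperaquine phosphate i.p. at day 0. Plasma was taken by cardiac puncture, centrifuged at 3,000 x g for 5 min and stored at –80°C. Drug was measured by a validated HPLC assay (LOQ 1.6 µg/liter, LOD 0.7 µg/liter, CV <12%). Values are mean ± SD.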

For series [7], the system named is Plasmodium berghei. Nature of the series: Antiplasmodial activity against Plasmodium berghei ANKA infected in Swiss mouse assessed as parasitemia at 90 mg/kg, ip measured on day 90 postinfection. It counts as functional. Particulars: route intraperitoneal. Put shortly: as §1
For series [8], the system named is Plasmodium berghei. Nature of the series: Antiplasmodial activity against Plasmodium berghei ANKA infected in Swiss mouse assessed as parasitemia at 90 mg/kg, ip measured on day 25 postinfection. Particulars: route intraperitoneal. The class given is functional. The procedure, abridged: as §1
Series [9] is described as follows: Plasma concentration in Swiss mouse infected with Plasmodium berghei ANKA at 90 mg/kg, ip after 25 days. Further details: dose 90 mg/kg, route intraperitoneal. It counts as ADME, organism-based. Put shortly:
as §2

Series [10] deals with Plasmodium berghei. Put plainly: Antiplasmodial activity against Plasmodium berghei ANKA infected in Swiss mouse assessed as parasitemia at 90 mg/kg, ip measured on day 40 postinfection. It counts as functional. Particulars: route intraperitoneal. Put shortly:
as §1

A short description of series [11]: Plasma concentration in Swiss mouse infected with Plasmodium berghei ANKA at 90 mg/kg, ip after 40 days. Further details: dose 90 mg/kg, route intraperitoneal. It counts as ADME, organism-based. The procedure, abridged: as §2

As for `Clc1ccc2c(N3CCN(CCCN4CCN(c5ccnc6cc(Cl)ccc56)CC4)CC3)ccnc2c1.O=P(O)(O)O` [PIPERAQUINE PHOSPHATE], the MST in the series on Plasmodium berghei [1] stood at 19 days. For the same molecule, the Activity in the series on Plasmodium berghei [2] is reported as 0.3%; in the series with Plasmodium berghei [3], 1.32%; in the series on Plasmodium berghei [5], 10%; in the series on Plasmodium berghei [7], 0.9%; with Plasmodium berghei [8], less than 0.015%; with Plasmodium berghei [10], 0.1%. The Time in the series with Plasmodium berghei [4] was 7 days. This molecule displayed a concentration at 1440 h in [6] of 2 ng/mL. Further, the concentration at 600 h in series [9] came to 15 ng/mL. This molecule also gave a concentration at 960 h in series [11] of 11 ng/mL.
